Test results published in ChEMBL document CHEMBL1130340, “Semisynthetic derivatives of purpuromycin as potential topical agents for vaginal infections” (1997).
Values after ≈ are worked out from the molar mass of the structure shown.

Key:
Format in all cases: functional
Candida albicans [1] = experiment: In vitro antimicrobial activity against Candida albicans L145
In short: (§1)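 Candida: broth microdilution MIC in phosphate-buffered Yeast Nitrogen Base broth with glucose (1% w/v) and L-asparagine (0.15% w/v); inoculum about 10^4 cfu/mL; 37 °C, 20–24 h.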

Streptococcus pneumoniae = experiment: In vitro antimicrobial activity against Streptococcus pneumoniae L44
In short: (§2)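 Streptococci: broth microdilution MIC in Todd Hewitt broth; inoculum about 10^4 cfu/mL; 37 °C, 20–24 h.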

Neisseria gonorrhoeae = experiment: In vitro antimicrobial activity against Neisseria gonorrhoeae L997
In short: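 Broth microdilution MIC in GC Base broth plus 1% (v/v) IsoVitaleX; inoculum about 10^4 cfu/mL; 37 °C.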

Staphylococcus aureus [2] = experiment: In vitro antimicrobial activity against Staphylococcus aureus L1 65 30% bovine serum
In short: (§3)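 Broth microdilution MIC against S. aureus L165 in Iso-Sensitest broth, 37 °C, 20–24 h.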

Enterococcus faecalis = experiment: In vitro antimicrobial activity against Enterococcus faecalis ATCC 7080
In short: (§4)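 Broth microdilution MIC in Oxoid Iso-Sensitest broth; inoculum about 10^4 cfu/mL; 37 °C for 20–24 h.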

[3] = test system: Staphylococcus haemolyticus; experiment: In vitro antimicrobial activity against Staphylococcus haemolyticus L602; in short: as §4
Staphylococcus aureus [4] = experiment: In vitro antimicrobial activity against Staphylococcus aureus L165; in short: as §4
Haemophilus influenzae = experiment: In vitro antimicrobial activity against Haemophilus influenza ATCC 19418
In short: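 Broth microdilution MIC in Brain Heart Infusion broth plus 1% (v/v) supplement C; inoculum about 10^4 cfu/mL; 37 °C.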

[5] = test system: Staphylococcus epidermidis; experiment: In vitro antimicrobial activity against Staphylococcus epidermidis ATCC 12228; in short: as §4
Pseudomonas aeruginosa = experiment: In vitro antimicrobial activity against Pseudomonas aeruginosa ATCC 10145; in short: as §4
Escherichia coli = experiment: In vitro antimicrobial activity against Escherichia coli L47; in short: as §4
Streptococcus pyogenes = experiment: In vitro antimicrobial activity against Streptococcus pyogenes L49; in short: as §2
Staphylococcus aureus [6] = experiment: In viro antimicrobial activity against Staphylococcus aureus L165 10 x e+6 cfu/ml; in short: as §3
Bacteroides fragilis = experiment: In vitro antimicrobial activity against Bacteroides fragilis ATCC 25285
In short: (§5)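 Anaerobe MIC by broth microdilution in Wilkins-Chalgren broth; inoculum 5 × 10^5 cfu/mL; 37 °C.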

Proteus vulgaris = experiment: In vitro antimicrobial activity against Proteus vulgaris ATCC881; in short: as §4
Cutibacterium acnes = experiment: In vitro antimicrobial activity against Propionibacterium acnes ATCC 6919; in short: as §5
Trichomonas vaginalis = experiment: Antimicrobial activity against Trichomonas vaginalis
In short: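 Broth microdilution in Trichomonas Culture Medium Base plus 10% horse serum; about 10^5 cells/mL; 48 h at 37 °C under N2-CO2-H2; MIC read by microscopy for viable (motile) protozoa.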

Candida albicans [7] = experiment: In vitro antimicrobial activity against Candida albicans (24); in short: as §1
Gardnerella vaginalis [8] = experiment: In vitro antimicrobial activity against Gardnerella vaginalis (MIC90)
In short: (§6)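 Agar dilution MIC in Casman medium with 5% (v/v) whole and 0.15% (v/v) lysed rabbit blood; inoculum about 10^5 cfu; 48 h at 37 °C under N2-CO2-H2 (80:10:10).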

Candida [9] = experiment: Minimum inhibition concentration for 90% inhibition against Candida species; in short: as §1
Candida [10] = experiment: Minimum inhibition concentration for 50% inhibition against Candida species; in short: as §1
Candida tropicalis [11] = experiment: In vitro antimicrobial activity against Candida tropicalis; in short: as §1
Nakaseomyces glabratus = experiment: In vitro antimicrobial activity against Candida glabrata (1); in short: as §1
Gardnerella vaginalis [12] = experiment: In vitro antimicrobial activity against Gardnerella vaginalis (MIC50); in short: as §6
Staphylococcus aureus [13] = experiment: In vitro antimicrobial activity against Staphylococcus aureus L165 30% bovine serum; in short: as §3
Staphylococcus aureus [14] = experiment: In viro antimicrobial activity against Staphylococcus aureus L16510 x e+6 cfu/ml; in short: as §3
Candida tropicalis [15] = experiment: In vitro antimicrobial activity against Candida tropicalis (2); in short: as §1
Candida albicans [16] = experiment: In vitro antimicrobial activity against Candida albicans(24); in short: as §1

MIC (Candida albicans [1]) [µg/mL]	MIC (Streptococcus pneumoniae) [µg/mL]	MIC (Neisseria gonorrhoeae) [µg/mL]	MIC (Staphylococcus aureus [2]) [µg/mL]	MIC (Enterococcus faecalis) [µg/mL]	MIC (Staphylococcus aureus [4]) [µg/mL]	MIC (Haemophilus influenzae) [µg/mL]	MIC [5] [µg/mL]	MIC (Pseudomonas aeruginosa) [µg/mL]	MIC (Escherichia coli) [µg/mL]	MIC (Streptococcus pyogenes) [µg/mL]	MIC (Staphylococcus aureus [6]) [µg/mL]	MIC (Bacteroides fragilis) [µg/mL]	MIC (Proteus vulgaris) [µg/mL]	MIC (Cutibacterium acnes) [µg/mL]	MIC (Trichomonas vaginalis) [µg/mL]	MIC90 (Gardnerella vaginalis [8]) [µg/mL]	MIC90 (Candida [9]) [µg/mL]	MIC50 (Candida [10]) [µg/mL]	Compound	MIC [3] [µg/mL]	further results
> 128	0.03 (≈ 0.0531 µM)	0.06 (≈ 0.106 µM)	2 (≈ 3.54 µM)	0.06 (≈ 0.106 µM)	0.03 (≈ 0.0531 µM)	0.13 (≈ 0.23 µM)	0.016 (≈ 0.0283 µM)	> 128	> 128	0.13 (≈ 0.23 µM)	0.03 (≈ 0.0531 µM)	0.03 (≈ 0.0531 µM)	> 128						CCCNc1cc(O)c2c(c1O)C(=O)C1=C(CC3(CC(O)c4cc5cc(C(=O)OC)oc(=O)c5c(O)c4O3)O1)C2=O (stereo not drawn)	0.06 (≈ 0.106 µM)	
> 128	0.03 (≈ 0.0533 µM)	0.06 (≈ 0.107 µM)	2 (≈ 3.56 µM)	0.13 (≈ 0.231 µM)	0.13 (≈ 0.231 µM)	0.13 (≈ 0.231 µM)	0.13 (≈ 0.231 µM)	> 128	> 128	0.13 (≈ 0.231 µM)	0.13 (≈ 0.231 µM)	0.5 (≈ 0.889 µM)	> 128	0.016 (≈ 0.0284 µM)					COC(=O)c1cc2cc3c(c(O)c2c(=O)o1)OC1(CC2=C(O1)C(=O)c1c(O)c(NCC#N)cc(O)c1C2=O)CC3O (stereo not drawn)	0.13 (≈ 0.231 µM)	
> 128	1 (≈ 1.77 µM)	64 (≈ 113 µM)	8 (≈ 14.1 µM)	2 (≈ 3.53 µM)	1 (≈ 1.77 µM)	32 (≈ 56.5 µM)	1 (≈ 1.77 µM)	> 128	> 128	2 (≈ 3.53 µM)	1 (≈ 1.77 µM)	> 128	> 128	0.5 (≈ 0.883 µM)					COC(=O)c1cc2cc3c(c(O)c2c(=O)o1)OC1(CC2=C(O1)C(=O)c1c(O)c(NCCN)cc(O)c1C2=O)CC3O (stereo not drawn)	1 (≈ 1.77 µM)	
32 (≈ 61.1 µM)	0.016 (≈ 0.0306 µM)	0.03 (≈ 0.0573 µM)	1 (≈ 1.91 µM)	0.06 (≈ 0.115 µM)	0.03 (≈ 0.0573 µM)	0.06 (≈ 0.115 µM)	0.03 (≈ 0.0573 µM)	> 128	> 128	0.03 (≈ 0.0573 µM)	0.06 (≈ 0.115 µM)	0.06 (≈ 0.115 µM)	> 128	0.008 (≈ 0.0153 µM)	0.5 (≈ 0.955 µM)	0.06 (≈ 0.115 µM)	128 (≈ 245 µM)	64 (≈ 122 µM)	COC(=O)c1cc2cc3c(c(O)c2c(=O)o1)OC1(CC2=C(O1)C(=O)c1c(O)c(N)cc(O)c1C2=O)CC3O (stereo not drawn)	0.06 (≈ 0.115 µM)	MIC (Candida albicans [7]): 2 µg/mL (≈ 3.82 µM); MIC (Candida tropicalis [11]): 128 µg/mL (≈ 245 µM); MIC (Nakaseomyces glabratus): 32 µg/mL (≈ 61.1 µM); MIC50 (Gardnerella vaginalis [12]): 0.06 µg/mL (≈ 0.115 µM)
> 128	0.06 (≈ 0.0978 µM)	0.25 (≈ 0.407 µM)		4 (≈ 6.52 µM)	0.5 (≈ 0.815 µM)	2 (≈ 3.26 µM)	0.13 (≈ 0.212 µM)	> 128	> 128	1 (≈ 1.63 µM)	1 (≈ 1.63 µM)		> 128						COC(=O)c1cc2cc3c(c(O)c2c(=O)o1)OC1(CC2=C(O1)C(=O)c1c(O)c(NCc4ccccc4)cc(O)c1C2=O)CC3O (stereo not drawn)	0.13 (≈ 0.212 µM)	MIC (Staphylococcus aureus [13]): 32 µg/mL (≈ 52.2 µM)
1 (≈ 1.86 µM)	0.06 (≈ 0.111 µM)	0.06 (≈ 0.111 µM)	8 (≈ 14.9 µM)	0.06 (≈ 0.111 µM)	0.03 (≈ 0.0557 µM)	0.03 (≈ 0.0557 µM)	0.03 (≈ 0.0557 µM)	> 128	8 (≈ 14.9 µM)	0.25 (≈ 0.464 µM)		0.25 (≈ 0.464 µM)	32 (≈ 59.4 µM)	0.03 (≈ 0.0557 µM)	8 (≈ 14.9 µM)	8 (≈ 14.9 µM)	2 (≈ 3.71 µM)	1 (≈ 1.86 µM)	COC(=O)c1cc2cc3c(c(O)c2c(=O)o1)OC1(Cc2c(O)c4c(c(O)c2O1)C(=O)C(OC)=CC4=O)CC3O (stereo not drawn)	0.03 (≈ 0.0557 µM)	MIC (Staphylococcus aureus [14]): 0.06 µg/mL (≈ 0.111 µM); MIC (Candida tropicalis [15]): 128 µg/mL (≈ 238 µM); MIC (Candida albicans [16]): 0.25 µg/mL (≈ 0.464 µM); MIC50 (Gardnerella vaginalis [12]): 8 µg/mL (≈ 14.9 µM)
